# Results taken from ChEMBL document CHEMBL1137210, “DNA binding ligands with improved in vitro and in vivo potency against drug-resistant Staphylococcus aureus” (2004).
# Experiments:
# Format in all cases: functional
# Staphylococcus aureus [1] = assay: Minimum inhibitory concentration required for antibacterial activity against methicillin-resistant Staphylococcus aureus with 2% human plasma albumin
# How it was run: (§1)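 MRSA ATCC 27660, with 2% human plasma albumin added to the test medium during MIC determination.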
# Staphylococcus aureus [2] = assay: Minimum inhibitory concentration required for antibacterial activity against methicillin-resistant Staphylococcus aureus 27660
# Staphylococcus aureus [3] = assay: Minimum inhibitory concentration required for antibacterial activity against methicillin-susceptible Staphylococcus aureus 13709
# Mus musculus [4] = assay: No. of mice survived infected intraperitoneally with methicillin-resistant Staphylococcus aureus after 5 days of treatment at a dose of 1 mg/kg (Total mice tested 5)
# How it was run: (§2)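 Mouse peritonitis model: intraperitoneal infection with a 5–10 × LD50 inoculum of MRSA ATCC 27660. A single intravenous dose was given 1 h post-infection, alongside vehicle and vancomycin controls. Animals were monitored for 5 days, with survival as the primary endpoint; 5 mice per dose group.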
# Mus musculus [5] = assay: No. of mice survived infected intraperitoneally with methicillin-resistant Staphylococcus aureus after 5 days of treatment at a dose of 3 mg/kg (Total mice tested 5); how it was run: as §2
# Mus musculus [6] = assay: No. of mice survived infected intraperitoneally with methicillin-resistant Staphylococcus aureus after 5 days of treatment at a dose of 10 mg/kg (Total mice tested 5); how it was run: as §2
# Mus musculus [7] = assay: No. of mice survived infected intraperitoneally with methicillin-resistant Staphylococcus aureus after 5 days of treatment at a dose of 25 mg/kg (Total mice tested 5); settings: route intravenous; how it was run: as §2
# Staphylococcus aureus [8] = assay: Minimum inhibitory concentration required for antibacterial activity against methicillin-susceptible Staphylococcus aureus 13709; value ranges from <0.03-0.06
# Staphylococcus aureus [9] = assay: Minimum inhibitory concentration required for antibacterial activity against methicillin-resistant Staphylococcus aureus 27660; value ranges from 0.03-0.06
# Staphylococcus aureus [10] = assay: Minimum inhibitory concentration required for antibacterial activity against methicillin-resistant Staphylococcus aureus with 2% human plasma albumin; value ranges from 0.25-1; how it was run: as §1
# Enterococcus faecium = assay: Minimum inhibitory concentration required for antibacterial activity against vancomycin-resistant Enterococcus faecium 51559
# Streptococcus pneumoniae = assay: Minimum inhibitory concentration required for antibacterial activity against penicillin-resistant Streptococcus pneumoniae 51422
# Staphylococcus aureus [11] = assay: Minimum inhibitory concentration required for antibacterial activity against methicillin-resistant Staphylococcus aureus with 2% human plasma albumin; value ranges from 0.13-1; how it was run: as §1
# Staphylococcus aureus [12] = assay: Minimum inhibitory concentration required for antibacterial activity against vancomycin-resistant Staphylococcus aureus HMC3
# Staphylococcus aureus [13] = assay: Minimum inhibitory concentration required for antibacterial activity against methicillin-resistant Staphylococcus aureus with 2% human plasma albumin; value ranges from 0.13-0.25; how it was run: as §1
# Staphylococcus aureus [14] = assay: Minimum inhibitory concentration required for antibacterial activity against methicillin-resistant Staphylococcus aureus 27660; value ranges from 0.25-0.5
# Staphylococcus aureus [15] = assay: Minimum inhibitory concentration required for antibacterial activity against methicillin-susceptible Staphylococcus aureus 13709; value ranges from 0.13-0.06
# Staphylococcus aureus [16] = assay: Minimum inhibitory concentration required for antibacterial activity against methicillin-resistant Staphylococcus aureus with 2% human plasma albumin; value ranges from 1-2; how it was run: as §1
# Staphylococcus aureus [17] = assay: Minimum inhibitory concentration required for antibacterial activity against methicillin-resistant Staphylococcus aureus with 4% human plasma albumin
# How it was run: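 MIC against MRSA determined with 4% human plasma albumin present in the test medium.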
# Staphylococcus aureus [18] = assay: Minimum inhibitory concentration required for antibacterial activity against methicillin-resistant Staphylococcus aureus 27660; value ranges from 0.06-0.13
# Staphylococcus aureus [19] = assay: Minimum inhibitory concentration required for antibacterial activity against methicillin-susceptible Staphylococcus aureus 13709; value ranges from 0.03-0.06
# [20] = Staphylococcus aureus, Plasma, read-out: MIC
SMILES,MIC (Staphylococcus aureus [1]; [20]) [µg/mL],MIC (Staphylococcus aureus [2]) [µg/mL],MIC (Staphylococcus aureus [3]) [µg/mL],Efficacy (Mus musculus [7]),MIC (Enterococcus faecium) [µg/mL],MIC (Streptococcus pneumoniae) [µg/mL],other results
Cn1cc(NC(=O)c2ccc(NC(=O)c3cc(NC(=O)c4cc5ccccc5cn4)cn3C)cc2)cc1C(=O)NCCN1CCN(CCO)CC1,> 32,16,32,,,,
COC1CCN(CCNC(=O)c2cc(NC(=O)c3ccc(NC(=O)c4cc(NC(=O)c5cc6ccccc6cn5)cn4C)cc3)cn2C)CC1,8,1,1,,,,
Cn1cc(NC(=O)c2cc3ccccc3cn2)cc1C(=O)Nc1ccc(C(=O)Nc2cn(C)c(C(=O)NCCN3CCC(O)CC3)n2)cc1,,,,5,,,Efficacy (Mus musculus [4]): 0; Efficacy (Mus musculus [5]): 2; Efficacy (Mus musculus [6]): 5; MIC (Staphylococcus aureus [8]): 0.06 µg/mL; MIC (Staphylococcus aureus [9]): 0.06 µg/mL; MIC (Staphylococcus aureus [10]): 1 µg/mL
Cn1cc(NC(=O)c2ccc(NC(=O)c3nc(NC(=O)c4cc5ccccc5cn4)cn3C)cc2)nc1C(=O)NCCN1CCOCC1,1,0.06,0.13,,0.13,0.25,
Cn1cc(NC(=O)c2ccc(NC(=O)c3nc(NC(=O)c4cc5ccccc5cn4)cn3C)cc2)cc1C(=O)NCCN1CCOCC1,32,16,2,,0.5,0.5,
Cn1cc(NC(=O)c2cc3cc4c(cc3s2)OCO4)cc1C(=O)Nc1ccc(C(=O)Nc2cn(C)c(C(=O)NCCN3CCC(O)CC3)n2)cc1,,0.008,0.008,,,,Efficacy (Mus musculus [4]): 3; Efficacy (Mus musculus [5]): 4; MIC (Staphylococcus aureus [11]): 1 µg/mL; MIC (Staphylococcus aureus [12]): 0.008 µg/mL
COC1CCN(CCNC(=O)c2nc(NC(=O)c3ccc(NC(=O)c4cc(NC(=O)c5cc6ccccc6cn5)cn4C)cc3)cn2C)CC1,,0.03,0.03,2,,,MIC (Staphylococcus aureus [13]): 0.25 µg/mL
COCCN(CCNC(=O)c1nc(NC(=O)c2ccc(NC(=O)c3cc(NC(=O)c4cc5ccccc5cn4)cn3C)cc2)cn1C)CCOC,,,,0,,,MIC (Staphylococcus aureus [14]): 0.5 µg/mL; MIC (Staphylococcus aureus [15]): 0.13 µg/mL; MIC (Staphylococcus aureus [16]): 2 µg/mL
Cn1cc(NC(=O)c2cc3ccccc3cn2)cc1C(=O)Nc1ccc(C(=O)Nc2cn(C)c(C(=O)NCCN3CCN(CCO)CC3)n2)cc1,1,0.06,0.06,5,,,
COCCN(CCNC(=O)c1cc(NC(=O)c2ccc(NC(=O)c3cc(NC(=O)c4cc5ccccc5cn4)cn3C)cc2)cn1C)CCOC,32,8,4,,,,
Cn1cc(NC(=O)c2ccc(NC(=O)c3cc(NC(=O)c4cc5ccccc5cn4)cn3C)cc2)cc1C(=O)NCCN1CCC(O)CC1,,0.5,0.5,,,,MIC (Staphylococcus aureus [17]): 16 µg/mL
Cn1cc(NC(=O)c2cc3ccccc3cn2)cc1C(=O)Nc1ccc(C(=O)Nc2cn(C)c(C(=O)NCCN3CCOCC3)n2)cc1,0.13,0.008,0.008,,0.008,0.03,Efficacy (Mus musculus [6]): 1; MIC (Staphylococcus aureus [12]): 0.008 µg/mL
Cn1cc(NC(=O)c2ccc(NC(=O)c3cc(NC(=O)c4cc5ccccc5cn4)cn3C)cc2)cc1C(=O)NCCN1CCOCC1,1,0.06,0.06,5,1,0.06,Efficacy (Mus musculus [5]): 0; Efficacy (Mus musculus [6]): 3; MIC (Staphylococcus aureus [18]): 0.13 µg/mL; MIC (Staphylococcus aureus [1]): 1 µg/mL; MIC (Staphylococcus aureus [19]): 0.06 µg/mL; MIC (Staphylococcus aureus [12]): 0.25 µg/mL
